Measured values taken from PubChem BioAssay AID743247 (Broad Institute, 2014).
“And” between values parts separate entries of the source, which are not always exact repeats. Identical values can stand only once. Out of some 350,000 compounds screened, about 300 (0.086%) were called active.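 How the source made its calls: active means mean inhibition across replicates of 30% or more, regardless of how many single replicates reach that level; inconclusive means mean under 30% yet at least half of replicates reach 30%; inactive means the rest.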 This excerpt belongs to a sample that is enriched for actives.

Assay: blockers of fibronectin fibrillogenesis by fibroblasts – AH1F cells, Alexa488-fibronectin fluorescence, plate reader, primary screen (AID 743247);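 further: positive control wells lacked labelled fibronectin entirely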
Conditions: Alexa488-fibronectin deposition fluorescence, overnight, at 12.6 µM, stronger effect = higher value
Summary of the method: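 Test system: AH1F fibroblast monolayer depositing Alexa488-labelled fibronectin into matrix. Input: 10000 cells per well. Technique: fluorescence, ex 485 nm, em 525 nm. Buffer or medium: DMEM plus 2% serum, read in PBS. Timing: 1 h cell adhesion before compound, then overnight fibronectin incubation. Compound: single dose, pinned. Read-out basis: inhibition from reduced deposited-fibronectin fluorescence.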

Structure (SMILES) | inhibition
CC(=O)Nc1ccc2c(c1)CC(=O)N(C)C[C@H](C)[C@H](CN(C)S(C)(=O)=O)O2 | -0.444% (inactive)
CN(C)C(=O)c1ccc(-c2ccc([C@H]3[C@H](CO)N4C(=O)CN(C(=O)C5CCCC5)C[C@@H]34)cc2)cc1 | 0.201% (inactive)
COc1ccc2c3c(n(C)c2c1)[C@H](CO)N(C)CC31CN(S(=O)(=O)c2cccc(C)c2)C1 | 11.9% (inactive)
COC(=O)C[C@H]1CC[C@@H]2[C@@H](COc3ccc(NC(=O)Nc4ccc(Cl)cc4)cc3C(=O)N2C)O1 | -17.5% (inactive)
O=C(OCc1ccc(-c2ccccc2)cc1)c1cccc(O)c1 | 7.52% (inactive)
O=C(NC1=CC(=O)c2ccccc2C1=O)c1ccccc1 | 62.2% (active)
COc1ccc2c3c(n(C)c2c1)[C@H](CO)NCC31CN(Cc2cc(F)ccc2F)C1 | -4.09% (inactive)
O=C(C[C@@H]1CC[C@H](NC(=O)C2CCC2)[C@@H](CO)O1)NC1CCCCC1 | -5.05% (inactive)
CC(=O)c1ccc(Nc2nc(C(N)c3ccccc3)cs2)cc1 (stereo not given) | 30.3% (active)
O=C(NC[C@@H]1[C@@H](c2ccccc2)[C@@H](CO)N1Cc1ccccn1)C1CCC1 | -14.4% (inactive)
CCc1nc2c(OCCOc3ccccc3)cccn2c1N(C)C(=O)c1ccccc1F | -0.297% (inactive)
C[C@H]1CCCCO[C@H](CN(C)C(=O)Nc2ccc(F)cc2)[C@@H](C)CN([C@@H](C)CO)C(=O)c2cc(NC(=O)CCC(F)(F)F)ccc2O1 | 7.35% (inactive)
CCCNC(=O)Nc1ccc2c(c1)C(=O)N(C)C[C@@H](OC)[C@@H](C)CN(Cc1ccccn1)[C@@H](C)CO2 | 0.86% (inactive)
CC(C)NC(=O)N(C)C[C@@H]1OCCCC[C@H](C)Oc2ccc(NC(=O)Nc3ccccc3)cc2C(=O)N([C@H](C)CO)C[C@@H]1C | 1.11% (inactive)
C[C@H](CO)N1C[C@H](C)[C@H](CN(C)Cc2ccc(C(F)(F)F)cc2)OCCCC[C@H](C)Oc2ccc(NS(=O)(=O)c3ccc(Cl)cc3)cc2C1=O | -21% (inactive)
Cc1ccc(Nc2nnc(SC(C)C(=O)NC3CC3)s2)cc1 (stereo not given) | 9.55% (inactive)
CC(C)NC(=O)N(C)C[C@H]1Oc2ccc(N)cc2CC(=O)N(C)C[C@H]1C | 3.3% (inactive)
CC(C)[C@@H]1COCc2cn(nn2)CC[C@@H](C)C(=O)N1 | -0.112% (inactive)
C[C@@H](C(=O)N(C)C[C@H]1OCc2ccccc2-c2c(n(C)c3ccccc23)C(=O)N([C@@H](C)CO)C[C@@H]1C)c1ccccc1 | -2.51% (inactive)
C[C@@H]1COCc2cn(nn2)CC[C@H](C)C(=O)N1 | -2.55% (inactive)
Cc1ccc(Nc2nnc(SCc3ccccc3)s2)cc1 | 30.3% (active)
C[C@@H]1CN([C@H](C)CO)S(=O)(=O)c2ccc(C#CC3CC3)cc2O[C@H]1CN(C)C(=O)C1CCCCC1 | -1.06% (inactive)
Cc1ccc(Nc2nc(N)nc(CSc3nnc(C)s3)n2)cc1 | -6.84% (inactive)

Structure (SMILES) | inhibition
C[C@@H](NC(=O)C[C@@H]1C[C@H]2c3cc(NC(=O)C4CCC4)ccc3O[C@H]2[C@@H](CO)O1)c1ccccc1 | 17.4% (inactive)
CCCN1C[C@@H](C)[C@@H](OC)CN(C)C(=O)c2cc(NC(=O)Nc3cccc(F)c3)ccc2OC[C@@H]1C | -5.97% (inactive)
Cc1cccc(-c2ccc(C3[C@H]4CNC[C@@H]3N4S(=O)(=O)c3ccccc3F)cc2)c1 (stereo not given in full) | 6.27% (inactive) and -0.776% (inactive)
C/C(=N/NC(=O)C1COc2ccccc2O1)c1ccco1 (stereo not given) | -7.65% (inactive)
CC(C)NC(=O)N(C)C[C@H]1Oc2c(cccc2N(C)C)C(=O)N(C)C[C@H]1C | 0.739% (inactive)
CC(=O)c1ccc(Nc2nc(C(N)c3ccccc3Cl)cs2)cc1 (stereo not given) | -5.17% (inactive)
CCCC(=O)Nc1ccc2c(c1)OC[C@H](C)N(C(=O)CC)C[C@H](C)[C@@H](OC)CN(C)C2=O | -4.46% (inactive)
CCCc1cn(CC[C@H]2CC[C@@H](NC(=O)C3CCOCC3)[C@@H](CO)O2)nn1 | 0.091% (inactive)
c1ccc(-c2ccc(C3[C@@H]4CN(Cc5cccnc5)C[C@H]3N4)cc2)cc1 (stereo not given in full) | -4.82% (inactive) and -10.1% (inactive)
O=C(C[C@H]1CC[C@@H]2[C@H](COC[C@H](O)CN2CCC(F)(F)F)O1)NCC1CC1 | -3.5% (inactive)
COc1ccccc1NC(=O)N[C@H]1C=C[C@@H](CC(=O)N[C@@H](C)c2ccccc2)O[C@@H]1CO | -15.6% (inactive)
CN1c2ccc(-c3cccc(C#N)c3)cc2[C@@H]2[C@@H](CCN2C(=O)NC2CCCCC2)[C@@H]1CO | -3.13% (inactive)
COCC(=O)N1CC2(CN(S(C)(=O)=O)C2)c2c(n(C)c3cc(OC)ccc23)[C@@H]1CO | -4.29% (inactive)
CC(=O)N1C[C@@H]2C(c3ccccc3)[C@H](C1)N2Cc1ccc(F)cc1 (stereo not given in full) | -14.1% (inactive) and 0.287% (inactive)
CC(C)NC(=O)Nc1cccc2c1O[C@H](CN(C)Cc1ccc3c(c1)OCO3)[C@H](C)CN([C@H](C)CO)C2=O | 7.48% (inactive)
O=C(Cc1ccncc1)N1CC[C@@H]2[C@@H](CO)Nc3ccc(C4=CCCCC4)cc3[C@@H]21 | -5.08% (inactive)
COc1cccc(NC(=O)Nc2ccc3c(c2)OC[C@@H](C)NC[C@@H](C)[C@H](OC)CN(C)C3=O)c1 | -4.31% (inactive)
Cc1ccc(S(=O)(=O)Nc2ccc3c(c2)C(=O)N([C@@H](C)CO)C[C@@H](C)[C@@H](CN(C)Cc2ccc(C(F)(F)F)cc2)OCCCC[C@@H](C)O3)cc1 | 7.11% (inactive)
O=C1CCCCn2nncc2COC[C@@H](Cc2ccccc2)N1 | 5.42% (inactive)
N#Cc1ccc(-c2ccc(C3[C@@H]4CN(S(=O)(=O)c5cccc(Cl)c5)C[C@H]3N4)cc2)cc1 (stereo not given in full) | -6.82% (inactive)
CCCNC(=O)Nc1ccc2c(c1)C(=O)N(C)[C@H]1CC[C@H](CC(=O)NC3CCC3)O[C@H]1CO2 | -3.4% (inactive)
C[C@H](CO)N1C[C@H](C)[C@@H](CN(C)C(=O)C2CC2)Oc2ncc(C#CC(C)(C)O)cc2C1=O | -19.9% (inactive)
